Experimental data gathered from unrelated publications.
Protocols differ between the studies behind these lines.
Target: MAP/microtubule affinity-regulating kinase 3 (MARK3, Homo sapiens, UniProt P27448)

For O=C(c1ccc(Nc2nccc(-c3cc4ccccc4s3)n2)cc1)N1CCC(N2CCCC2)CC1, the remaining binding was 100% (binding, competition with immobilised ligand; 1 µM).
COc1cnc(Nc2cccc(S(N)(=O)=O)c2)nc1N1CCN(c2ccccc2)CC1 has a remaining binding of 100% (binding, competition with immobilised ligand; 1 µM).
Cc1cnn2ncc(-c3ccnc(N(C)C)n3)c2c1 has a remaining binding of 82% (binding; 1 µM).
O=C(Nc1c[nH]nc1C(=O)NC1CCNCC1)c1cc(F)cc(F)c1 has a remaining binding of 100% (binding, competition with immobilised ligand; 1 µM).
FC(F)(F)Oc1cccc(-c2cnc3ccc(-c4ccncc4)nn23)c1 has a remaining binding of 97% (cell-free assay, competition with immobilised ligand; 5 µM).
With C[C@@H]1CN(c2cc(-c3nn(C)c4ccc(OC5(C)CC5)cc34)ncn2)C[C@H](C)O1 the remaining binding was 100% (cell-free assay, competition with immobilised ligand; 1 µM).
N[C@H]1CCN(c2nccc(-c3cnn4ncccc34)n2)C1 has a remaining binding of 57% (binding; 1 µM).
O=C(Nc1ccc(Oc2ccc(F)cc2)cc1)N1CCc2ncccc2[C@H]1c1ccc(F)cc1 has a remaining binding of 100% (cell-free assay, competition with immobilised ligand; 1 µM).
The remaining binding of O=C(NCCCN1CCOCC1)c1ccc(Nc2ncc(Cl)c(-c3ccc(Cl)s3)n2)cc1 is reported as 100% (binding, competition with immobilised ligand; 1 µM).
For N#Cc1ccccc1CSc1nnc2c(n1)[nH]c1ccccc12, the remaining binding was 93% (binding, competition with immobilised ligand; 10 µM).
With O=C(O)[C@H]1[C@H](Cn2nnc3ccccc3c2=O)CC[C@@H]1C(=O)c1ccc(OCCC2CCOCC2)cc1 the remaining binding was 100% (cell-free assay, competition with immobilised ligand; 1 µM).
The remaining binding of Nc1ncc2c(n1)-c1c([nH]c3ccc(C#CC4CC4)cc13)CCCC2 is reported as 97% (binding, competition with immobilised ligand; 1 µM).
For CN(CCCC(F)(F)F)c1nccc(-c2cnn3ncccc23)n1, the remaining binding was 100% (binding; 1 µM).
COc1cc(-c2cn(C3CCc4ccccc4N(CC(F)(F)F)C3=O)nn2)ccc1-n1ccc(C)n1 (stereo not shown) gave a remaining binding of 100% (cell-free assay, competition with immobilised ligand; 1 µM).
F[C@@H]1CCN(c2nccc(-c3cnn4ncccc34)n2)C1 has a remaining binding of 100% (binding; 1 µM).
CCc1ccccc1C(=O)Nc1n[nH]c2c(C)c(F)c(C3C(C#N)=C(C)N(C)C(C)=C3C#N)cc12 has a remaining binding of 30% (cell-free assay, competition with immobilised ligand; 1 µM).
